Assay results from different studies.
Lines come from different studies, so protocols differ.
Target: D(2) dopamine receptor (DRD2, Homo sapiens, UniProt P14416)
Concentration: 10 µM

read-out | mode | technique | inhibition | SMILES
ligand displacement |  | radioligand | 93% | O=C1c2ccccc2CCCN1CCCCN1CCN(c2ccccn2)CC1
ligand displacement |  |  | -11.5% | N#Cc1cc(Cn2c(N3CCCC3)nc3ccccc32)ccc1F
ligand displacement |  | radioligand | 15.2% | Cc1ncccc1OC[C@@H]1CN(CCN2CCc3ccccc32)CCO1
enzyme activity | inhibitor |  | 11.9% | COc1ccc(CCN2C(=O)CC(N3CCN(c4ccc(Cl)cc4)CC3)C2=O)cc1OC (centres unmarked)
cell-free assay |  |  | 16.1% | CN(C)C(=O)Cn1cc(-c2nc(C3(c4ccc(-c5cnc(N)nc5)cc4)CC3)no2)cn1
ligand displacement |  | radioligand | 66.6% | COc1ccc2c(c1)C(=O)N(CCN1CCN(c3ccccc3OC)CC1)C2
enzyme activity | inhibitor |  | 21.9% | CCn1c2ccccc2c2cc(CNCCCN3CCOCC3)ccc21
ligand displacement |  |  | -3.06% | C[C@@H](c1cccc(C#N)c1)n1cc(Cl)cc(C(N)=O)c1=N
ligand displacement |  | radioligand | < 10% | O=C1N=C(N2CCCCN2)S/C1=C\c1ccc(F)cc1O
ligand displacement |  | radioligand | 6.1% | Cc1ccnc(C)c1OC[C@H]1CN(CCN2CCc3ccccc32)CCO1
ligand displacement |  |  | 31.5% | CN(C)CC#Cc1ccc(OCCCc2sc(N3CCc4cccc(C(=O)Nc5nc6ccccc6s5)c4C3)nc2C(=O)O)c(F)c1
ligand displacement |  | radioligand | 5.5% | O=C(CN1CCO[C@@H](COc2cccnc2)C1)N1CCc2ccccc21
enzyme activity | inhibitor |  | 48.3% | O=C1C2CCCN2C(=O)N1CCCCN1CCN(c2ccccc2)CC1 (centres unmarked)
ligand displacement |  |  | -3.91% | O=C1NC(c2ccccn2)Sc2ccccc21 (centres unmarked)
enzyme activity | inhibitor |  | 46.8% | Cc1c(Cl)cccc1-c1ccc(CNCC(O)c2ccccc2)o1 (centres unmarked)
cell-free assay |  |  | -14.4% | Cc1c(C(=O)O)cc(-c2ccc(C3CCNCC3)cc2)c2ccc(-c3ccc(C(F)(F)F)cc3)cc12
enzyme activity | inhibitor |  | 49.2% | Cc1ccccc1N1CCN(CC(O)COc2ccc(C(=O)c3ccccc3)cc2)CC1 (centres unmarked)
ligand displacement |  |  | -5.34% | Cc1ccc(-c2cnc([C@@]3(O)CC[C@H](C(=O)O)C(C)(C)C3)s2)cc1Nc1cccc(C(F)(F)F)n1
enzyme activity | inhibitor |  | 8.6% | COc1cccc(N2CCN(C3CC(=O)N(c4cccc(OC)c4)C3=O)CC2)c1 (centres unmarked)
ligand displacement |  | radioligand | 62.7% | Clc1cccc(OC[C@@H]2CN(CCN3CCc4ccccc43)CCO2)c1
